# High-throughput results deposited in PubChem by several laboratories.
# NSD2 HMT inh = inhibitors of human histone methyltransferase NSD2; inhibition, % at 12.5 µM; NSD2 peptide methylation, AlphaScreen, 120 min; AID 743445; 310,000 tested, 0.54% active; O96028; in the data active = inhibition above about 50%
# Casp6 inh = caspase-6 (human) enzyme inhibition; purified caspase-6, Z-VEID-R110 cleavage fluorescence; P55212; 350,000 tested, 0.53% active; AID 686996; inhibition, % at 12.5 µM;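 active = mean inhibition across replicates at least about 35%, with every replicate also reaching that limit, limit read from the data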;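 also: 0% = median of neutral control wells and 100% = no fluorescence left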
# Target sequence (P55212 24-179 limits assumed): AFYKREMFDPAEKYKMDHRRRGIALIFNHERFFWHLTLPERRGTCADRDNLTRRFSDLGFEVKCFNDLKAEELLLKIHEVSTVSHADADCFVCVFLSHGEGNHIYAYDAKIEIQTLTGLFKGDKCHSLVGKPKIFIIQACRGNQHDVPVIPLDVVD
# Target sequence (P55212 194-293 limits assumed): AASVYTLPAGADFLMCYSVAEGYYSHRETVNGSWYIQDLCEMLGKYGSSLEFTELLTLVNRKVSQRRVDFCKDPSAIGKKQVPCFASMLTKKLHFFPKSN
# FGF22 binding = FGF22 (human) thermal shift binding; recombinant FGF22 thermal shift, SYPRO orange fluorescence; percent of sucrose octasulfate shift, DMSO zero; activity (Tm shift, normalised), % at 9.99 µM; Q9HCT0; 340,000 tested, 1.5% active; AID 651658;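 active = mean Tm shift, scaled 0 neutral to 100 positive control, at about 1.3% or above, every replicate too, limit read from the data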
# UCH37 DUB inh = human UCH37 deubiquitinating enzyme inhibition. purified proteasome/UCH37, Ub-AMC cleavage fluorescence. 330,000 tested, 0.33% active. Q9Y5K5. inhibition, % (test concentration not listed);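 active = mean inhibition over replicate wells above about 20%, limit read from the data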;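 also: 0% = compound-free wells with enzyme and 100% = wells lacking proteasome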
# Target sequence (Q9Y5K5 whole entry, looked up): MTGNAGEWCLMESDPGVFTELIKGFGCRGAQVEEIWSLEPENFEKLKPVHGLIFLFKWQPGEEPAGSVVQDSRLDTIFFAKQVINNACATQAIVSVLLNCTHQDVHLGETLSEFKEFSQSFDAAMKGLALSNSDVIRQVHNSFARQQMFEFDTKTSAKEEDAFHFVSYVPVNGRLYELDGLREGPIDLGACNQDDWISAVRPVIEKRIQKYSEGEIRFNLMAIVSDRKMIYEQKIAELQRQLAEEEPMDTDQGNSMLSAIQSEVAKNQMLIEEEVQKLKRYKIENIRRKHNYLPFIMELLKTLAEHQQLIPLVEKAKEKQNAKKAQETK
#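 Test system – human UCH37 enzyme supplied as purified proteasome complex · Incubation – 30 min preincubation with enzyme, 25 min cleavage at room temperature · Detection – AMC fluorescence from Ub-AMC cleavage, excitation 355 nm, emission 460 nm · Benchmarks – no-proteasome wells (full inhibition) and compound-free wells (no inhibition)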
# SIRT5 inh = blocks human SIRT5 desuccinylation of peptide | Purified SirT5, succinyl-peptide AMC, trypsin-coupled fluorescence | 330,000 tested, 1.1% active | Q9NXA8 | inhibition, % at 15 µM; in the data active = inhibition above about 15%
# Alpha artifact = interferes with AlphaScreen signal, flagging NSD2 false positives | shares compounds with NSD2 HMT inh | AlphaScreen artifact counterscreen, preloaded methylated H4 peptide | AC35, µM (doses to about 10 µM), for the others: at the top dose activity change, negative = signal loss | 1,500 tested, 9.4% active | AID 1053174; call rule not given here
# An asterisk follows results filed as active; nt = no result shown. Only some compounds are listed: those with a hit (about 2.6% of all), similar ones and a draw of the others.
SMILES,NSD2 HMT inh,Casp6 inh,FGF22 binding,UCH37 DUB inh,SIRT5 inh,Alpha artifact
CC1(C)C2CCC1(C)C(OC(=O)CSc1nc(N)cc(=O)[nH]1)C2 (stereo not given),80.2*,nt,nt,7.4,nt,-3.7%
CNC(=S)N(Cc1ccc(OC)cc1)C1CC(=O)N(c2ccc(OC)cc2)C1=O (stereo not given),-0.4,nt,nt,2.4,nt,nt
C/C(=N\O)C(C)Oc1ccc(Cl)cc1 (stereo not given),65.1*,0.5,0.3,nt,-6.2,1.7%
Cc1ccc(S(=O)(=O)Oc2ccc(/C=C3/C(=N)N4C(=NC3=O)SN=C4S(C)(=O)=O)cc2)cc1,27.6,14.5,-0.1,13.7,5.6,nt
O=C(Nc1ccc2nsnc2c1)N1CCCCCC1,-0.3,nt,nt,-40.3,nt,nt
COc1ccc2c3c(n(C)c2c1)[C@H](CO)N(C(=O)CC1CC1)CC31CN(C(=O)CC2CC2)C1,nt,1.7,-0.4,nt,-0.9,nt
O=C(Nc1nnc(SCc2ccc(F)cc2)s1)c1ccccn1,65.1*,2.9,0.3,-2.3,5.9,-7.4%
CCOC(=O)C1(CCCc2ccccc2)CCN(C(=O)c2cc(C)nc(C)n2)CC1,-0.9,-4.2,0.4,5.5,-2.8,nt
COC1CC(=NO)C2OC(c3ccccc3)OCC2O1 (stereo not given),nt,nt,nt,0.9,nt,nt
O=C(N[C@H]1C=C[C@@H](CC(=O)N2CCCCC2)O[C@@H]1CO)c1ccccn1,nt,6.4,0.0,nt,5.8,nt
Cc1c(C(=O)NC(C)C)oc2c1-c1[nH]ncc1CC2,54.7*,nt,nt,nt,nt,-4.6%
CCOc1ccc(C(=O)CN2CCN(S(=O)(=O)c3ccc(F)cc3)CC2)cc1,-0.5,nt,nt,6.3,nt,nt
C[C@@H]1CN([C@@H](C)CO)C(=O)c2cc(NC(=O)NC3CCCCC3)ccc2O[C@H]1CN(C)C(=O)Nc1ccc2c(c1)OCO2,nt,-2.0,-0.3,nt,2.0,nt
COc1cccc2c(SCC(=O)NN=Cc3ccc(O)cc3O)cc(C)nc12,nt,nt,nt,-10.4,nt,nt
CCOC(=O)C1CCCN(C(=O)c2ccc(S(=O)(=O)Nc3ccccc3OC)cc2)C1 (stereo not given),53.7*,-39.7,-0.2,1.1,-1.2,2.2%
CCCOc1ccc(-c2nc(SCc3ccccc3)[nH]c(=O)c2C#N)cc1OC,66.1*,-2.8,-0.3,-36.4,-2.2,0.2%
O=C(COC(=O)c1ccc([N+](=O)[O-])s1)Nc1ncc(C(F)(F)F)cc1Cl,75.3*,nt,nt,16.3,nt,0.3%
CC12CCC(C)(c3nc4ccccc4nc31)C2(C)C,52.7*,-3.4,0.1,5.8,-3.3,-2.9%
O=C(O)CN1C(=O)/C(=C\c2cccc(OCc3ccc(F)cc3)c2)SC1=S,54.4*,nt,-0.3,14.6,1.5,-12.2%
CCCC1Nc2ccc(C(=O)O)cc2C2C=CCC12 (stereo not given),92.0*,nt,nt,0.5,nt,-0.8%
CCCCN(C)C(=O)C1CCN(Cc2cccc(OCc3ccccc3)c2)CC1,72.8*,-0.9,-0.1,2.8,0.9,-6.5%
CN(CCc1ccccc1)C1CCCN(S(=O)(=O)N(C)C)C1 (stereo not given),53.2*,3.6,-0.1,1.0,1.4,-0.5%
COc1ccc(NC(=O)Nc2ccc3c(c2)[C@H]2C[C@H](CC(=O)NCc4ccncc4)O[C@H](CO)[C@H]2O3)cc1,nt,3.0,-0.2,nt,-2.2,nt
CCc1cc(OCCN2C(=O)NC(C)(C)C2=O)ccc1Cl,71.8*,nt,nt,4.2,nt,-3.1%
O=C(OCc1cn([C@H]2CN(C(=O)c3cccs3)[C@@H](c3ccccc3)C[C@@H]2O)nn1)c1ccccc1,nt,5.8,-0.2,nt,2.3,nt
SMILES,NSD2 HMT inh,Casp6 inh,FGF22 binding,UCH37 DUB inh,SIRT5 inh,Alpha artifact
COC(=O)c1cc(NC(=O)Nc2cc(OC)ccc2OC)cc(C(=O)OC)c1,119.8*,nt,nt,2.1,nt,3.0%
COc1ccc(C2=NNC(c3cccs3)=Nc3ccc(OC)cc32)cc1,51.0*,nt,nt,-6.9,nt,-14.4%
Cc1ccc2cccc(OCc3ccc(Br)cc3)c2n1,50.8*,0.9,0.0,4.0,-2.1,-5.6%
C[C@@H]1CN([C@@H](C)CO)C(=O)c2cc(NC(=O)Cc3cn(C)c4ccccc34)ccc2O[C@@H]1CN(C)Cc1ccc(C(=O)O)cc1,nt,3.9,0.1,nt,-8.8,nt
CCN(CC)CCOc1ccc(C=NNc2nc3c([nH]2)c(=O)n(C)c(=O)n3C)cc1,51.5*,-8.6,-0.5,5.5,nt,-4.5%
Cc1ccccc1N(C(=O)c1snc(C(N)=O)c1N)C(C(=O)NC1CCCCC1)c1ccc(O)cc1 (stereo not given),-2.1,-0.8,-0.3,-57.1,1.3,nt
CC(C)CCN1CCC(CN2C(=O)C(=O)NC[C@@H]2CC(C)C)CC1,nt,1.2,-0.1,nt,-4.2,nt
CC[n+]1ccc(/C=C/c2ccc(N(C)C)cc2)c2ccccc21,94.2*,-6.9,41.4,13.0,3.8,8.67µM*
CCn1c(SCC(=O)N2CCCCC2)nc2c1c(=O)n(C)c(=O)n2C,69.4*,1.4,0.5,1.1,3.2,-0.8%
COc1ccc(NC(=O)Nc2ccc3c(c2)CC(=O)N([C@H](C)CO)C[C@@H](C)[C@H](CN(C)C(=O)Nc2c(C)noc2C)O3)cc1,nt,nt,0.1,nt,nt,nt
N#Cc1cc(-c2ccccc2)nnc1Oc1ccccc1Cl,71.1*,nt,nt,4.9,nt,1.2%
CO[C@H]1CN(C)C(=O)c2ccc(NS(=O)(=O)c3cn(C)cn3)cc2OC[C@H](C)NC[C@H]1C,nt,nt,-0.1,nt,-0.6,nt
COc1ccccc1C(=O)NNC(=S)NC(=O)c1sc2ccccc2c1Cl,-0.6,nt,nt,5.5,nt,nt
O=C(Nc1cc(Cl)ccc1-n1cncn1)c1cc(F)cc(F)c1,0.3,3.8,nt,3.1,-6.0,nt
O=C(CSc1nc(SCC(=O)NCc2ccccc2)n(-c2ccccc2)n1)NCc1ccccc1,80.7*,5.4,0.1,1.9,0.7,-2.3%
COc1ccccc1N1CCN(N=C(C)c2ccc(O)cc2)CC1,nt,nt,nt,4.4,nt,nt
O=C1/C(=C/c2cccs2)SC(=S)N1NS(=O)(=O)c1ccccc1,6.4,13.4,0.4,4.9,6.1,nt
CN(C)CCCN(C(=O)c1ccc(Br)s1)c1nc2cc3c(cc2s1)OCCO3,1.5,-8.7,-0.3,1.6,-0.8,nt
CC(C)(C)c1cc(C(=O)N/N=C/c2ccncc2)n[nH]1,54.9*,4.8,0.1,nt,-0.4,1.1%
S=C(Nc1ccc2nsnc2c1)N1CCCC1,141.0*,46.9*,-0.4,10.1,2.1,5.6%
N=C1/C(=C\c2ccc(Br)o2)C(=O)N=C2SC(CC(=O)N3CCCCC3)=NN12,66.7*,-1.3,0.0,9.6,20.6*,-4.5%
Cc1nnc(N/N=C/c2ccccc2O)n1N,101.1*,50.1*,-0.6,nt,-3.3,-4.9%
CCOC(=O)C(=O)C1=C(N2CCOCC2)/C(=C\c2cccc([N+](=O)[O-])c2)CC1,8.8,8.0,0.2,10.6,4.3,nt
O=C(Cc1cccc([N+](=O)[O-])c1)Nc1ccccc1,-0.7,-0.7,0.1,nt,3.2,nt
CCc1nnc(NC(=O)c2ccc3ccccc3n2)s1,78.3*,-4.5,42.6,6.4,-1.5,-0.7%
Cc1nnc(N/N=C/c2c(Cl)cccc2Cl)n1N,15.2,4.3,42.1,nt,2.6,nt
Cn1cnnc1Sc1ccc(C(=O)OCC(=O)NCC(F)(F)F)cc1[N+](=O)[O-],4.8,-0.5,-0.2,2.6,-0.1,nt
